The source of these data is ChEMBL document CHEMBL3822361, “Novel 1,6-naphthyridin-2(1H)-ones as potential anticancer agents targeting Hsp90” (Eur J Med Chem, 2016).

Active and inactive are the calls of the source. The rule behind the calls is not given here.

Series [1] relates to MCF7. As to the kind of experiment: Antiproliferative activity against human MCF7 cells measured after 48 hrs by MTT assay. Format: functional, cell-based. The settings on record: MCF7, 48 h. In a few lines: (§1)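 Cells grown in DMEM with 2 mM L-glutamine, penicillin/streptomycin and 5% FBS at 37 °C, 5% CO2; seeded 6000/well in 96-well plates, attached 24 h. Compounds added over a concentration range in DMSO (1% final), 48 h. MTT (2.5 mg/mL in PBS) added for 3.5 h, formazan dissolved in DMSO, OD 570 nm. Growth relative to 1% DMSO; IC50 from separate triplicate experiments.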
Background: Formazan colour is commonly taken as a measure of viable cells.

For series [2], the system named is MCF7. As to the kind of experiment: Antiproliferative activity against human MCF7 cells measured after 5 days by MTS assay. The class given is functional, cell-based. The settings on record: MCF7, 120 h.
Series [3] relates to MDA-MB-468. The series is described as follows: Effect on cell cycle distribution in human MDA-MB-468 cells assessed as accumulation at G2/M-phase at 2 uM measured after 48 hrs by propidium iodide staining-based flow cytometry. Format: functional. The essentials:
(§2)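 MDA-MB-468 seeded 40,000/well in 24-well plates, 24 h at 37 °C, 5% CO2, then treated 48 h with compounds in DMSO (1% final). Cells trypsinized, washed in PBS, fixed in 70% ethanol, rehydrated in PBS, stained with propidium iodide in PBS. Phase distribution (G1, S, G2/M, polyploid, subG1) read by flow cytometry.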
(In flow cytometry, cells or beads pass a laser one at a time.)

For series [4], the system named is MDA-MB-468. The series is described as follows: Antiproliferative activity against human MDA-MB-468 cells measured after 48 hrs by MTT assay. The class given is functional, cell-based. The settings on record: MDA-MB-468, 48 h. The essentials:
as §1

Series [5] has as its system MDA-MB-468. As to the kind of experiment: Cell cycle arrest in human MDA-MB-468 cells at 15 uM measured after 48 hrs by propidium iodide staining-based FACS analysis. The class given is functional. The essentials: as §2
For series [6], the system named is MDA-MB-468. As to the kind of experiment: Induction of apoptosis in human MDA-MB-468 cells assessed as mortality at 15 uM measured after 48 hrs by Annexin V-FITC/propidium iodide staining-based flow cytometry. Format: functional. As to conditions: MDA-MB-468, 48 h. In a few lines:
(§3)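 MDA-MB-468 cells seeded in wells, held 24 h at 37 °C in 5% CO2, then exposed to compound in DMSO (1% DMSO final) for 48 h. Floating and trypsinised adherent cells pooled, PBS-washed, stained with annexin V-FITC plus propidium iodide in binding buffer 15 min on ice in the dark. Flow cytometry, ≥10 000 events per sample; annexin V-positive cells scored apoptotic.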

Series [7] addresses T1, Heat shock protein HSP90 (Homo sapiens) (UniProt P07900+P08238). The series is described as follows: Inhibition of HSP90 in human MCF-7 cells assessed as ER-alpha protein degradation at 1.5 times IC50 measured after 48 hrs by western blot analysis. (In general: A western blot detects proteins with antibodies after separation by electrophoresis.)
For series [8], the system named is MCF7. As to the kind of experiment: Effect on actin level in human MCF7 cells at 1.5 times IC50 measured after 48 hrs by western blot analysis. Format: cell-based. The settings on record: mcf7, 48 h. The essentials: (§4)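 Cells seeded in 6-well plates, 24 h at 37 °C, 5% CO2, then exposed 48 h to compound or 17-AAG in DMSO (1% final) or to vehicle. Lysed 2 h on ice in buffer with protease and phosphatase inhibitors, sonicated, protein measured by BCA. Equal protein run on SDS-PAGE, moved to PVDF, primary antibodies overnight at 4 °C, HRP secondary 1 h, ECL chemiluminescence.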

Series [9] deals with T1, Heat shock protein HSP90 (Homo sapiens). The series is described as follows: Inhibition of HSP90 in human MDA-MB-468 cells assessed as Raf-1 protein degradation at 1.5 times IC50 measured after 48 hrs by western blot analysis. The class given is cell-based. The essentials: as §4
For series [10], the system named is MDA-MB-468. As to the kind of experiment: Effect on actin level in human MDA-MB-468 cells at 1.5 times IC50 measured after 48 hrs by western blot analysis. The class given is cell-based. The settings on record: mda-mb-468, 48 h. In a few lines: as §4
Series [11] deals with T1, Heat shock protein HSP90 (Homo sapiens). As to the kind of experiment: Inhibition of HSP90 in human MCF7 cells assessed as ER-alpha protein degradation at 1.5 times IC50 measured after 48 hrs by western blot analysis. The class given is cell-based. The essentials:
as §4

For series [12] the target is unchanged. As to the kind of experiment: Inhibition of HSP90 in human MCF7 cells assessed as induction of prosurvival heat shock response at 1.5 times IC50 measured after 48 hrs by Western blot analysis. The class given is cell-based. The essentials: as §4
For series [13] the target is unchanged. As to the kind of experiment: Inhibition of HSP90 in human MCF7 cells assessed as Raf-1 protein degradation at 1.5 times IC50 measured after 48 hrs by western blot analysis. The class given is cell-based. The essentials:
as §4

Series [14] concerns MCF7. As to the kind of experiment: Effect on HSP90 level in human MCF7 cells at 1.5 times IC50 measured after 48 hrs by western blot analysis. Format: cell-based. The settings on record: mcf7, 48 h. In a few lines:
as §4

In series [15] the test system is MDA-MB-468. The series is described as follows: Effect on cell cycle in human MDA-MB-468 cells assessed as accumulation at subG1-phase at 15 uM measured after 48 hrs by propidium iodide staining-based FACS analysis. The class given is functional. The essentials:
as §2

For series [16], the system named is MDA-MB-468. As to the kind of experiment: Effect on HSP90 level in human MDA-MB-468 cells at 1.5 times IC50 measured after 48 hrs by western blot analysis. The class given is cell-based. The settings on record: mda-mb-468, 48 h. In a few lines: as §4
In series [17] the test system is MDA-MB-468. The series is described as follows: Induction of apoptosis in human MDA-MB-468 cells assessed as mortality at 10 uM measured after 48 hrs by Annexin V-FITC/propidium iodide staining-based flow cytometry. Format: functional. The settings on record: MDA-MB-468, 48 h. In a few lines:
as §3

In series [18] the test system is MDA-MB-468. The series is described as follows: Effect on cell cycle in human MDA-MB-468 cells assessed as accumulation at subG1-phase at 10 uM measured after 48 hrs by propidium iodide staining-based FACS analysis. The class given is functional. In a few lines: as §2
The test system of series [19] is MDA-MB-468. As to the kind of experiment: Cell cycle arrest in human MDA-MB-468 cells at 10 uM measured after 48 hrs by propidium iodide staining-based FACS analysis. Format: functional. The essentials:
as §2

As a reminder, the IC50 is the midpoint of a concentration-inhibition curve. For `C=CCNC1=C2C[C@@H](C)C[C@H](OC)[C@H](O)[C@@H](C)/C=C(\C)[C@H](OC(N)=O)[C@@H](OC)/C=C\C=C(/C)C(=O)NC(=CC1=O)C2=O` [TANESPIMYCIN], the values for the IC50 in the series on MCF7 [1], in the series on MCF7 [2] and in the series on MDA-MB-468 [4] were 0.029 µM, 0.005 µM and 1.57 µM, respectively. Moreover, the outcome in the series with MDA-MB-468 [3] was Active.

By mortality is commonly meant the share of the test organisms that died. `Cn1c(=O)c(NC(=O)c2cccc(-c3ccccc3)c2)cc2cnc(N3CCN(CCO)CC3)cc21`: the outcome in the series with MDA-MB-468 [5] was inactive. Besides, in the series with MDA-MB-468 [6], the mortality at 15 µM was determined as 80%. Besides, the inhibition result in series [7], in [9], in series [11], in [12] and in series [13] was “Active” in each case. Also, the Activity result was “Non-toxic” with MCF7 [8], “Non-toxic” with MDA-MB-468 [10], “Toxic” in the series with MCF7 [14] and “Toxic” with MDA-MB-468 [16]. For the same compound, the IC50 in the series with MCF7 [1] is 15.2 µM; with MDA-MB-468 [4], 14.7 µM. The result in the series on MDA-MB-468 [15] was Active.

In the case of `COc1ccc(C(=O)Nc2cc3cnc(N4CCN(CCO)CC4)cc3n(C)c2=O)cc1`, the inhibition entry in series [7], in series [9], in series [11] and in [13] was “Active” each time. Moreover, the Activity result with MCF7 [8], in the series with MDA-MB-468 [10], in the series with MCF7 [14] and in the series on MDA-MB-468 [16] was “Non-toxic” throughout. The figures for the IC50 in the series with MCF7 [1] and in the series on MDA-MB-468 [4] were 8.59 µM and 10.5 µM, respectively. Further, the mortality at 10 µM with MDA-MB-468 [17] came to 40%. For the same compound, the result in the series on MDA-MB-468 [18] was Active. For the same compound, the outcome in the series with MDA-MB-468 [19] was inactive.
